Measurements: ChEMBL document CHEMBL1287652, “QSAR modeling, synthesis and bioassay of diverse leukemia RPMI-8226 cell line active agents” (2010)

Key:
Assay type in all cases: functional
MOLT-4 = assay: Antitumor activity against human MOLT4 cells at 10 uM after 48 hrs by sulforhodamine B assay relative to control; conditions: MOLT-4, 48 h, values are per cent of control
Method in brief: (§1)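 NCI panel lines were grown in RPMI-1640 with 5% FBS and 2 mM L-glutamine and seeded at 5000–40,000 cells/well according to doubling time. After 24 h at 37 °C, 5% CO2, one dose from a DMSO stock was added for 48 h. Cells were TCA-fixed (10% final adherent, 16% suspension), SRB-stained and read at 515 nm. Percent growth is relative to untreated control.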

A549 = assay: Antitumor activity against human A549 cells at 10 uM after 48 hrs by sulforhodamine B assay relative to control; conditions: A549, 48 h, values are per cent of control
Method in brief: (§2)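 Single-dose screen in a 55-line panel. Cells in RPMI-1640 with 5% FBS and 2 mM glutamine were preincubated for 24 h, then exposed to compound (DMSO stock diluted in medium) for 48 h at 37 °C with 5% CO2. Cells were fixed with cold TCA, stained with 0.4% SRB in 1% acetic acid, and dye was solubilized in 10 mM Tris base and read at 515 nm. Growth is given as percent of untreated control.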

EKVX = assay: Antitumor activity against human EKVX cells at 10 uM after 48 hrs by sulforhodamine B assay relative to control; conditions: values are per cent of control; method in brief: as §2
HOP-62 = assay: Antitumor activity against human HOP62 cells at 10 uM after 48 hrs by sulforhodamine B assay relative to control; conditions: HOP-62, 48 h, values are per cent of control; method in brief: as §2
NCI-H226 = assay: Antitumor activity against human NCI-H226 cells at 10 uM after 48 hrs by sulforhodamine B assay relative to control; conditions: NCI-H226, 48 h, values are per cent of control; method in brief: as §1
NCI-H23 = assay: Antitumor activity against human NCI-H23 cells at 10 uM after 48 hrs by sulforhodamine B assay relative to control; conditions: NCI-H23, 48 h, values are per cent of control; method in brief: as §1
COLO 205 = assay: Antitumor activity against human COLO205 cells at 10 uM after 48 hrs by sulforhodamine B assay relative to control; conditions: COLO 205, 48 h, values are per cent of control; method in brief: as §2
HT-29 = assay: Antitumor activity against human HT-29 cells at 10 uM after 48 hrs by sulforhodamine B assay relative to control; conditions: HT-29, 48 h, values are per cent of control; method in brief: as §2
SW-620 = assay: Antitumor activity against human SW620 cells at 10 uM after 48 hrs by sulforhodamine B assay relative to control; conditions: SW-620, 48 h, values are per cent of control
Method in brief: (§3)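 NCI panel line grown in RPMI-1640 with 5% FBS and 2 mM L-glutamine, plated at 5000–40,000 cells/well, 24 h preincubation. Single final 10 µM from DMSO stock, 48 h at 37 °C, 5% CO2. TCA fixation (10% adherent, 16% suspension), SRB stain, absorbance 515 nm. Percent growth relative to untreated control.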

SF-268 = assay: Antitumor activity against human SF268 cells at 10 uM after 48 hrs by sulforhodamine B assay relative to control; conditions: SF-268, 48 h, values are per cent of control; method in brief: as §1
SF-295 = assay: Antitumor activity against human SF295 cells at 10 uM after 48 hrs by sulforhodamine B assay relative to control; conditions: SF-295, 48 h, values are per cent of control; method in brief: as §1
SNB-75 = assay: Antitumor activity against human SNB75 cells at 10 uM after 48 hrs by sulforhodamine B assay relative to control; conditions: SNB-75, 48 h, values are per cent of control; method in brief: as §1
U-251 = assay: Antitumor activity against human U251 cells at 10 uM after 48 hrs by sulforhodamine B assay relative to control; conditions: U-251, 48 h, values are per cent of control; method in brief: as §3
LOX IMVI = assay: Antitumor activity against human LOXIMVI cells at 10 uM after 48 hrs by sulforhodamine B assay relative to control; conditions: values are per cent of control; method in brief: as §2
Malme-3M = assay: Antitumor activity against human MALME-3M cells at 10 uM after 48 hrs by sulforhodamine B assay relative to control; conditions: values are per cent of control; method in brief: as §2
M14 = assay: Antitumor activity against human M14 cells at 10 uM after 48 hrs by sulforhodamine B assay relative to control; conditions: M14, 48 h, values are per cent of control; method in brief: as §2
SK-MEL-28 = assay: Antitumor activity against human SK-MEL-28 cells at 10 uM after 48 hrs by sulforhodamine B assay relative to control; conditions: SK-MEL-28, 48 h, values are per cent of control; method in brief: as §1
SK-MEL-5 = assay: Antitumor activity against human SK-MEL-5 cells at 10 uM after 48 hrs by sulforhodamine B assay relative to control; conditions: SK-MEL-5, 48 h, values are per cent of control; method in brief: as §1
IGROV-1 = assay: Antitumor activity against human IGROV1 cells at 10 uM after 48 hrs by sulforhodamine B assay relative to control; conditions: IGROV-1, 48 h, values are per cent of control; method in brief: as §2
786-0 = assay: Antitumor activity against human 786-0 cells at 10 uM after 48 hrs by sulforhodamine B assay relative to control; conditions: 786-0, 48 h, values are per cent of control; method in brief: as §2
A498 = assay: Antitumor activity against human A498 cells at 10 uM after 48 hrs by sulforhodamine B assay relative to control; conditions: A498, 48 h, values are per cent of control; method in brief: as §2
ACHN = assay: Antitumor activity against human ACHN cells at 10 uM after 48 hrs by sulforhodamine B assay relative to control; conditions: values are per cent of control; method in brief: as §2
SN12C = assay: Antitumor activity against human SN12C cells at 10 uM after 48 hrs by sulforhodamine B assay relative to control; conditions: values are per cent of control; method in brief: as §1
UO-31 = assay: Antitumor activity against human UO31 cells at 10 uM after 48 hrs by sulforhodamine B assay relative to control; conditions: UO-31, 48 h, values are per cent of control; method in brief: as §3
PC-3 = assay: Antitumor activity against human PC3 cells at 10 uM after 48 hrs by sulforhodamine B assay relative to control; conditions: PC-3, 48 h, values are per cent of control; method in brief: as §1
DU-145 = assay: Antitumor activity against human DU145 cells at 10 uM after 48 hrs by sulforhodamine B assay relative to control; conditions: DU-145, 48 h, values are per cent of control; method in brief: as §2
MCF7 = assay: Antitumor activity against human MCF7 cells at 10 uM after 48 hrs by sulforhodamine B assay relative to control; conditions: MCF7, 48 h, values are per cent of control; method in brief: as §2
MDA-MB-231 = assay: Antitumor activity against human MDA-MB-231 cells at 10 uM after 48 hrs by sulforhodamine B assay relative to control; conditions: MDA-MB-231, 48 h, values are per cent of control; method in brief: as §2
[1] = Antitumor activity against human Hs 578T cells at 10 uM after 48 hrs by sulforhodamine B assay relative to control; conditions: values are per cent of control; method in brief: as §2
BT-549 = assay: Antitumor activity against human BT549 cells at 10 uM after 48 hrs by sulforhodamine B assay relative to control; conditions: BT-549, 48 h, values are per cent of control; method in brief: as §2
T47D = assay: Antitumor activity against human T47D cells at 10 uM after 48 hrs by sulforhodamine B assay relative to control; conditions: values are per cent of control; method in brief: as §3

SMILES | growth, % of control at 10 µM (MOLT-4) | growth, % of control at 10 µM (A549) | growth, % of control at 10 µM (EKVX) | growth, % of control at 10 µM (HOP-62) | growth, % of control at 10 µM (NCI-H226) | growth, % of control at 10 µM (NCI-H23) | growth, % of control at 10 µM (COLO 205) | growth, % of control at 10 µM (HT-29) | growth, % of control at 10 µM (SW-620) | growth, % of control at 10 µM (SF-268) | growth, % of control at 10 µM (SF-295) | growth, % of control at 10 µM (SNB-75) | growth, % of control at 10 µM (U-251) | growth, % of control at 10 µM (LOX IMVI) | growth, % of control at 10 µM (Malme-3M) | growth, % of control at 10 µM (M14) | growth, % of control at 10 µM (SK-MEL-28) | growth, % of control at 10 µM (SK-MEL-5) | growth, % of control at 10 µM (IGROV-1) | growth, % of control at 10 µM (786-0) | also measured
COc1ccc(NC(=O)Nc2ccccc2OCCCOc2ccccc2NC(=O)Nc2ccc(OC)cc2)cc1 | -5.8% | -80% | 2.2% | 38.5% | 87.1% | 2.8% | 18.6% | 54.9% | 0.7% | 50.7% | 49% | -34.8% | -50.9% | 23.7% | 55.1% | 61.4% | 45.7% | 48.7% | 4.9% | -31.5% | growth, % of control at 10 µM (A498): -9.3%; growth, % of control at 10 µM (ACHN): 46.3%; growth, % of control at 10 µM (SN12C): -21.3%; growth, % of control at 10 µM (UO-31): -20.7%; growth, % of control at 10 µM (PC-3): -36.5%; growth, % of control at 10 µM (DU-145): 39.4%; growth, % of control at 10 µM (MCF7): 28.2%; growth, % of control at 10 µM (MDA-MB-231): 34%; growth, % of control at 10 µM [1]: 46.4%; growth, % of control at 10 µM (BT-549): 81.2%; growth, % of control at 10 µM (T47D): 9.2%
O=C(Nc1ccc(Cl)cc1)Nc1ccc(OCCCOc2ccc(NC(=O)Nc3ccc(Cl)cc3)cc2)cc1 | 118% | 107% | 95% | 96.2% | 123% | 96.5% | 166% | 114% | 104% | 125% | 97.3% | 92.2% | 103% | 98.1% | 101% | 96.7% | 111% | > 100% | 85.1% | 93.7% | growth, % of control at 10 µM (A498): 107%; growth, % of control at 10 µM (ACHN): 106%; growth, % of control at 10 µM (SN12C): 105%; growth, % of control at 10 µM (UO-31): 68.8%; growth, % of control at 10 µM (PC-3): 93%; growth, % of control at 10 µM (DU-145): 121%; growth, % of control at 10 µM (MCF7): 103%; growth, % of control at 10 µM (MDA-MB-231): 111%; growth, % of control at 10 µM [1]: 85.4%; growth, % of control at 10 µM (BT-549): 102%; growth, % of control at 10 µM (T47D): 106%
